Data published in ChEMBL document CHEMBL2010670, “Discovery of a clinical stage multi-kinase inhibitor sodium (E)-2-{2-methoxy-5-[(2',4',6'-trimethoxystyrylsulfonyl)methyl]phenylamino}acetate (ON 01910.Na): synthesis, structure-activity relationship, and biological activity” (J Med Chem, 2011).
Activity calls are given as the source filed them. The calls are words filed in the database; no cut-off is given here.

Legend:
[1] = test system: BT-20; test: Cytotoxicity against human BT20 cells after 96 hrs by trypan blue exclusion assay; type: functional, cell-based; conditions: BT-20, 96 h
Summary of the method: (§1)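 Cells grown in DMEM or RPMI with 10% FBS and penicillin-streptomycin, seeded at 1.0 × 10⁵ cells/mL/well in 6-well dishes. Compound added at a range of concentrations 24 h after seeding. Viable cells counted by trypan blue exclusion from duplicate wells after 96 h of exposure; dose-response end point.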

[2] = test system: T47D; test: Cytotoxicity against human T47D cells after 96 hrs by trypan blue exclusion assay; type: functional, cell-based
Summary of the method: (§2)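 Cells grown in DMEM or RPMI with 10% FBS and 1 unit/mL penicillin-streptomycin, seeded at 1.0 × 10⁵ cells/mL/well in 6-well dishes; compound added 24 h later at various concentrations. After 96 h of treatment, viable cells counted by trypan blue exclusion in duplicate wells; dose-response end point.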

[3] = test system: MCF7; test: Cytotoxicity against human MCF7 cells after 96 hrs by trypan blue exclusion assay; type: functional, cell-based; conditions: MCF7, 96 h; summary of the method: as §1
[4] = test system: SK-BR-3; test: Cytotoxicity against human SKBR3 cells after 96 hrs by trypan blue exclusion assay; type: functional, cell-based; conditions: SK-BR-3, 96 h; summary of the method: as §2
[5] = test system: BT-474; test: Cytotoxicity against human BT474 cells after 96 hrs by trypan blue exclusion assay; type: functional, cell-based; conditions: BT-474, 96 h; summary of the method: as §1
[6] = test system: DU-145; test: Cytotoxicity against human DU145 cells after 96 hrs by trypan blue exclusion assay; type: functional, cell-based; conditions: Homo sapiens, DU-145, 96 h; summary of the method: as §1
[7] = test system: PC-3; test: Cytotoxicity against human PC3 cells after 96 hrs by trypan blue exclusion assay; type: functional, cell-based; conditions: PC-3, 96 h; summary of the method: as §1
[8] = test system: OVCAR-3; test: Cytotoxicity against human OVCAR3 cells after 96 hrs by trypan blue exclusion assay; type: functional, cell-based; conditions: OVCAR-3, 96 h; summary of the method: as §1
[9] = test system: MIA PaCa-2; test: Cytotoxicity against human MIAPaCa2 cells after 96 hrs by trypan blue exclusion assay; type: functional, cell-based; conditions: MIA PaCa-2, 96 h; summary of the method: as §1
[10] = Cytotoxicity against human U87 cells after 96 hrs by trypan blue exclusion assay; type: functional, cell-based, U-87MG ATCC; conditions: U-87 MG; summary of the method: as §2
[11] = test system: NCI-H157; test: Cytotoxicity against human NCI-H157 cells after 96 hrs by trypan blue exclusion assay; type: functional, cell-based; conditions: NCI-H157, 96 h; summary of the method: as §1
[12] = test system: A549; test: Cytotoxicity against human A549 cells after 96 hrs by trypan blue exclusion assay; type: functional, cell-based; conditions: A549, 96 h; summary of the method: as §1
[13] = test system: NCI-H1975; test: Cytotoxicity against human NCI-H1975 cells after 96 hrs by trypan blue exclusion assay; type: functional, cell-based; conditions: NCI-H1975, 96 h; summary of the method: as §1
[14] = test system: NCI-H187; test: Cytotoxicity against human NCI-H187 cells after 96 hrs by trypan blue exclusion assay; type: functional, cell-based; conditions: NCI-H187, 96 h; summary of the method: as §1
[15] = test system: NCI-H417; test: Cytotoxicity against human NCI-N417 cells after 96 hrs by trypan blue exclusion assay; type: functional, cell-based; conditions: NCI-H417, 96 h; summary of the method: as §1
[16] = test system: AGS; test: Cytotoxicity against human AGS cells after 96 hrs by trypan blue exclusion assay; type: functional, cell-based; summary of the method: as §1
[17] = Cytotoxicity against human RF1 cells after 96 hrs by trypan blue exclusion assay; type: functional, cell-based; conditions: RF1, 96 h; summary of the method: as §2
[18] = Cytotoxicity against human RF48 cells after 96 hrs by trypan blue exclusion assay; type: functional, cell-based; conditions: RF48, 96 h; summary of the method: as §2
[19] = test system: COLO 205; test: Cytotoxicity against human COLO205 cells after 96 hrs by trypan blue exclusion assay; type: functional, cell-based; conditions: COLO 205, 96 h; summary of the method: as §1
[20] = test system: DLD-1; test: Cytotoxicity against human DLD1 cells after 96 hrs by trypan blue exclusion assay; type: functional, cell-based; conditions: DLD-1, 96 h; summary of the method: as §1
[21] = test system: HCT-116; test: Cytotoxicity against human HCT116 cells after 96 hrs by trypan blue exclusion assay; type: functional, cell-based; conditions: HCT-116, 96 h; summary of the method: as §1
[22] = test system: HCT-15; test: Cytotoxicity against human HCT15 cells after 96 hrs by trypan blue exclusion assay; type: functional, cell-based; conditions: HCT-15, 96 h; summary of the method: as §1
[23] = Cytotoxicity against human COLO320 cells after 96 hrs by trypan blue exclusion assay; type: functional, cell-based; conditions: COLO 320, 96 h; summary of the method: as §1
[24] = test system: SW480; test: Cytotoxicity against human SW480 cells after 96 hrs by trypan blue exclusion assay; type: functional, cell-based; conditions: SW480, 96 h; summary of the method: as §2
[25] = test system: K562; test: Cytotoxicity against human K562 cells after 96 hrs by trypan blue exclusion assay; type: functional, cell-based; conditions: Homo sapiens, K562, 96 h; summary of the method: as §1
[26] = test system: MOLT-4; test: Cytotoxicity against human MOLT4 cells after 96 hrs by trypan blue exclusion assay; type: functional, cell-based; conditions: MOLT-4, 96 h; summary of the method: as §1
[27] = Cytotoxicity against human Z138C cells after 96 hrs by trypan blue exclusion assay; type: functional, cell-based; summary of the method: as §2
[28] = Cytotoxicity against human GRANTA-519 cells after 96 hrs by trypan blue exclusion assay; type: functional, cell-based; conditions: Granta-519, 96 h; summary of the method: as §1
[29] = test system: LP-1; test: Cytotoxicity against human LP-1 cells after 96 hrs by trypan blue exclusion assay; type: functional, cell-based; conditions: LP-1, 96 h; summary of the method: as §1
[30] = test system: U-266; test: Cytotoxicity against human U266 cells after 96 hrs by trypan blue exclusion assay; type: functional, cell-based; conditions: U-266, 96 h; summary of the method: as §2
[31] = test system: OPM-2; test: Cytotoxicity against human OPM2 cells after 96 hrs by trypan blue exclusion assay; type: functional, cell-based; conditions: OPM-2, 96 h; summary of the method: as §1
[32] = Cytotoxicity against human […] cells after 96 hrs by trypan blue exclusion assay; type: functional, cell-based; summary of the method: as §2
[33] = test system: Daudi; test: Cytotoxicity against human Daudi cells after 96 hrs by trypan blue exclusion assay; type: functional, cell-based; summary of the method: as §1
[34] = test system: Raji; test: Cytotoxicity against human Raji cells after 96 hrs by trypan blue exclusion assay; type: functional, cell-based; summary of the method: as §2
[35] = Cytotoxicity against human NAMALWA cells after 96 hrs by trypan blue exclusion assay; type: functional, cell-based; conditions: NAMALVA; summary of the method: as §1
[36] = Cytotoxicity against human MES-SA cells assessed as cell viability after 96 hrs by trypan blue exclusion; type: functional, cell-based; summary of the method: as §1
[37] = Cytotoxicity against multidrug-resistant human MES-SA/Dx5 cells assessed as cell viability after 96 hrs by trypan blue exclusion; type: functional, cell-based; conditions: MES-SA/Dx5, 96 h; summary of the method: as §2
[38] = test system: CCRF-CEM; test: Cytotoxicity against human CEM cells assessed as cell viability after 96 hrs by trypan blue exclusion; type: functional, cell-based; summary of the method: as §1
[39] = test system: CEM/C2; test: Cytotoxicity against multidrug-resistant human CEM/C2 cells assessed as cell viability after 96 hrs by trypan blue exclusion; type: functional, cell-based; conditions: CEM/C2, 96 h; summary of the method: as §2
[40] = test system: 2008; test: Cytotoxicity against human 2008 cells assessed as cell viability after 96 hrs by trypan blue exclusion; type: functional, cell-based; conditions: Homo sapiens, 2008, 96 h; summary of the method: as §1
[41] = Cytotoxicity against multidrug-resistant human 2008/17/4 cells assessed as cell viability after 96 hrs by trypan blue exclusion; type: functional, cell-based; summary of the method: as §2
[42] = test system: DU-145; test: Cell cycle arrest in human DU145 cells assessed as accumulation of cells in G2/M phase after 24 hrs by propidium iodide staining-based flow cytometric analysis; type: functional
Summary of the method: (§3)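 DMEM with 10% FBS; 1.0 × 10⁶ cells/dish, treated 24 h after plating and harvested 24 h after treatment. Trypsinized cells were pooled with floating cells, PBS-washed and fixed in ice-cold 70% ethanol for ≥24 h. Cells were stained with propidium iodide plus RNase A for 30 min at 37 °C. DNA content was read by flow cytometry with cell-cycle modelling.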

[43] = test system: DU-145; test: Cell cycle arrest in human DU145 cells assessed as accumulation of cells containing subG1 content of DNA at 0.1 to 1 uM after 24 hrs by propidium iodide staining-based flow cytometric analysis; type: functional; summary of the method: as §3
[44] = test system: DU-145; test: Induction of apoptosis in human DU145 cells assessed as PARP1 cleavage at 0.25 to 5 uM after 48 hrs by Western blot analysis; type: functional, cell-based
Summary of the method: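 DU145 or HFL-1 cells plated at 3.0 × 10⁶ per […], treated 24 h later with DMSO or compound for 48 h. Frozen pellets lysed in 1% NP40/PBS with protease inhibitors. Equal protein run on 10% SDS-PAGE, transferred to nitrocellulose, probed with anti-PARP antibody, ECL detection.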

[45] = test system: A549; test: Induction of apoptosis in human A549 cells assessed as cell viability at 0.25 uM after 24 hrs by fluorescence assay; type: functional, cell-based
Summary of the method: (§4)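 A549 cells seeded at 3,600 cells/well in DMEM + 10% FBS, adhered overnight at 37 °C, then exposed to varying compound concentrations or DMSO for 24 h. Viability read first as fluorescence 3 h after CellTiter-Blue addition. Caspase-Glo 3/7 was then added to the same wells, developed 2 h at room temperature, and luminescence read; n=3.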

[46] = test system: A549; test: Induction of apoptosis in human A549 cells assessed as caspase 3/7 activity at 0.25 uM after 24 hrs by luminescence assay; type: functional, cell-based; summary of the method: as §4

Structure (SMILES): COc1cc(OC)c(/C=C/S(=O)(=O)Cc2ccc(OC)c(N)c2)c(OC)c1
- IC50 [1]: 30 nM
- IC50 [2]: 3 nM
- IC50 [3]: 1 nM
- IC50 [4]: 3 nM
- IC50 [5]: 2 nM
- IC50 [6]: 4 nM
- IC50 [7]: 6 nM
- IC50 [8]: 3 nM
- IC50 [9]: 3 nM
- IC50 [10]: 3 nM
- IC50 [11]: 4 nM
- IC50 [12]: 3 nM
- IC50 [13]: 3 nM
- IC50 [14]: 4 nM
- IC50 [15]: 3 nM
- IC50 [16]: 3 nM
- IC50 [17]: 2 nM
- IC50 [18]: 1 nM
- IC50 [19]: 5 nM
- IC50 [20]: 5 nM
- IC50 [21]: 3 nM
- IC50 [22]: 3 nM
- IC50 [23]: 3 nM
- IC50 [24]: 5 nM
- IC50 [25]: 2.5 nM
- IC50 [26]: 4 nM
- IC50 [27]: 3 nM
- IC50 [28]: 3 nM
- IC50 [29]: 3 nM
- IC50 [30]: 3 nM
- IC50 [31]: 3 nM
- IC50 [32]: 3 nM
- IC50 [33]: 3 nM
- IC50 [34]: 2 nM
- IC50 [35]: 5 nM
- IC50 [36]: 4 nM
- IC50 [37]: 4 nM
- IC50 [38]: 10 nM
- IC50 [39]: 10 nM
- IC50 [40]: 3 nM
- IC50 [41]: 3 nM

Structure (SMILES): COc1cc(OC)c(/C=C/S(=O)(=O)Cc2ccc(OC)c(NCC(=O)O)c2)c(OC)c1
- Activity [42]: Dose-dependent effect
- Activity [43]: Active
- Activity [44]: Active
- Activity [45]: Active
- Activity [46]: Active
